# From ChEMBL document CHEMBL1152933, “Synthesis and evaluation of novel 7-azaindazolyl-indolyl-maleimide derivatives as antitumor agents and protein kinase C inhibitors” (Bioorg Med Chem, 2009)
# The source made the active and inactive calls. The rule behind the calls is not given here.
# Experiments:
# [1] = Antiproliferative activity against human ECA109 cells after 48 hrs by MTT assay; type: functional, cell-based; details: ECa-109, 48 h
# Outline: (§1)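 MTT assay after 48 h incubation with compound. MTT (5.0 mg/mL stock in RPMI-1640) was added and incubated a further 4 h at 37 °C. Formazan was dissolved in DMSO and absorbance read at 570 nm. IC50 is the concentration giving 50% decrease in cell growth, computed from dose-effect analysis. Triplicate wells, three independent experiments, values are means.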
# SMMC-7721 = assay: Antiproliferative activity against human SMMC7721 cells after 48 hrs by MTT assay; type: functional, cell-based; details: SMMC-7721, 48 h; outline: as §1
# K562 = assay: Antiproliferative activity against human K562 cells after 48 hrs by MTT assay; type: functional, cell-based; details: K562, 48 h; outline: as §1
# A549 = assay: Antiproliferative activity against human A549 cells after 48 hrs by MTT assay; type: functional, cell-based; details: A549, 48 h; outline: as §1
# [2] = Inhibition of PKC by […] assay
# Outline: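 Recombinant PKC was incubated with reaction mixture containing a fluorescent PepTag PKC-specific peptide substrate at 30 °C for 30 min, then stopped by boiling. Phosphorylated (−1) and nonphosphorylated (+1) peptide were separated on 0.8% agarose in 50 mM Tris-HCl pH 8.0 at 100 V for 15 min and visualized under UV. IC50 values are means of three experiments.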
# KB [3] = assay: Antiproliferative activity against human KB cells after 48 hrs by MTT assay; type: functional, cell-based; outline: as §1
# KB [4] = assay: Induction of apoptosis in human KB cells assessed as increase in JNK expression at 20 uM after 48 hrs by Western blotting; type: functional, cell-based
# Outline: (§2)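 KB cells were treated 48 h with 10 or 20 µM, then lysed in NaCl/Tris pH 8.0/EGTA/EDTA/NaF/β-glycerophosphate/Triton/NP-40/PMSF buffer. Protein was quantified by BCA. Equal protein was run on 10–12% Tris-glycine gels and blotted. Blots were probed for JNK, Bax, Bcl-2, procaspase-9, procaspase-3 and tubulin, with HRP secondary and ECL detection. Bax/Bcl-2 ratio was derived from the blots.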
# KB [5] = assay: Induction of apoptosis in human KB cells assessed as increase in caspase 3/7 activity at 20 uM after 48 hrs; type: functional, cell-based
# Outline: (§3)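 KB cells were cultured 48 h with 10 or 20 µM, then caspase-3/7 activity was measured with a Caspase-Glo 3/7 kit per the kit protocol and compared with control cells.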
# KB [6] = assay: Induction of apoptosis in human KB cells assessed as increase in caspase 3/7 activity at 10 uM after 48 hrs; type: functional, cell-based; outline: as §3
# KB [7] = assay: Induction of apoptosis in human KB cells assessed as increase in Bax/Bcl-2 ratio at 20 uM after 48 hrs by Western blotting; type: functional, cell-based; outline: as §2
# KB [8] = assay: Antiproliferative activity against human KB cells at 10 uM after 48 hrs by MTT assay; type: functional, cell-based
# KB [9] = assay: Antiproliferative activity against human KB cells at 20 uM after 48 hrs by light microscopy
# KB [10] = assay: Induction of apoptosis in human KB cells assessed as decrease in procaspase-9 expression at 20 uM after 48 hrs by Western blotting; type: functional, cell-based; outline: as §2
# KB [11] = assay: Induction of apoptosis in human KB cells assessed as DNA fragmentation at 20 uM after 48 hrs by agarose gel electrophoresis; type: functional, cell-based
# Outline: (§4)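 KB cells were treated 48 h with 10 or 20 µM, then lysed in EDTA/Tris pH 8.0/SDS/proteinase K buffer at 37 °C for 12 h, followed by RNase 1 h at 37 °C. DNA was phenol/chloroform extracted and ethanol precipitated, then run on 1.5% agarose gel with ethidium bromide and photographed for laddering.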
# KB [12] = assay: Induction of apoptosis in human KB cells assessed as decrease in BCL-2 expression at 20 uM after 48 hrs by Western blotting; type: functional, cell-based; outline: as §2
# KB [13] = assay: Induction of apoptosis in human KB cells assessed as decrease in procaspase-3 expression at 20 uM after 48 hrs by Western blotting; type: functional, cell-based; outline: as §2
# KB [14] = assay: Induction of apoptosis in human KB cells assessed as DNA fragmentation at 10 uM after 48 hrs by agarose gel electrophoresis; type: functional, cell-based; outline: as §4
SMILES,IC50 [1] [µM],IC50 (SMMC-7721) [µM],IC50 (K562) [µM],IC50 (A549) [µM],IC50 [2] [µM],IC50 (KB [3]) [µM],Activity (KB [4]),Activity (KB [5]),Activity (KB [6]),Activity (KB [7]),Activity (KB [8]),Activity (KB [9]),Activity (KB [10]),Activity (KB [11]),Activity (KB [12]),Activity (KB [13]),Activity (KB [14])
CN(C)CCCn1nc(C2=C(c3cn(C)c4ccccc34)C(=O)N(c3ccccc3)C2=O)c2cccnc21,5.84,31.2,1.7,13,> 10,14.1,,,,,,,,,,,
Cn1cc(C2=C(c3n[nH]c4ncccc34)C(=O)N(c3cccc4ccccc34)C2=O)c2ccccc21,> 100,> 100,> 100,> 100,> 10,> 100,,,,,,,,,,,
Cn1cc(C2=C(c3nn(CCCn4cncn4)c4ncccc34)C(=O)NC2=O)c2ccccc21,> 100,> 100,> 100,> 100,2.2,> 100,,,,,,,,,,,
Cn1cc(C2=C(c3nn(CCn4ccnc4)c4ncccc34)C(=O)NC2=O)c2ccccc21,> 100,> 100,> 100,> 100,9.1,> 100,,,,,,,,,,,
Cn1cc(C2=C(c3nn(CCCN4CCCCC4)c4ncccc34)C(=O)N(c3cccc4ccccc34)C2=O)c2ccccc21,1.83,0.22,3.18,2.82,> 10,13.4,,,,,,,,,,,
Cn1cc(C2=C(c3nn(CCn4ccnc4)c4ncccc34)C(=O)N(c3ccccc3)C2=O)c2ccccc21,8.77,> 100,26.4,43.1,> 10,> 100,,,,,,,,,,,
CN1CCN(CCCn2nc(C3=C(c4cn(C)c5ccccc45)C(=O)NC3=O)c3cccnc32)CC1,> 100,> 100,46.7,> 100,1.86,> 100,,,,,,,,,,,
O=C1NC(=O)C(c2c[nH]c3ccccc23)=C1c1c[nH]c2ccccc12 [RO-316233],83.5,> 100,17.5,56.6,0.35,53.8,,,,,,,,,,,
COc1ccc(N2C(=O)C(c3cn(C)c4ccccc34)=C(c3nn(CCCN4CCCCC4)c4ncccc34)C2=O)cc1,3.34,1.74,> 100,30.3,> 10,44,,,,,,,,,,,
Cn1cc(C2=C(c3n[nH]c4ncccc34)C(=O)NC2=O)c2ccccc21,46.1,> 100,> 100,> 100,> 10,62,,,,,,,,,,,
Cn1cc(C2=C(c3nn(CCCN4CCCCC4)c4ncccc34)C(=O)N(c3ccccc3)C2=O)c2ccccc21,12.3,3.05,3.79,20.6,> 10,5.6,Active,Active,Active,Active,Active,Active,Active,Active,Active,Active,Active
Cn1cc(C2=C(c3nn(CCCn4cccc4)c4ncccc34)C(=O)NC2=O)c2ccccc21,> 100,> 100,21.6,> 100,1.1,> 100,,,,,,,,,,,
Cn1cc(C2=C(c3nn(CCCN4CCCCC4)c4ncccc34)C(=O)NC2=O)c2ccccc21,42.3,7.67,5.96,> 100,0.65,98,,,,,,,,,,,
Cn1cc(C2=C(c3nn(CCCN4CCCCC4)c4ncccc34)C(=O)N(c3ccc(Cl)cc3)C2=O)c2ccccc21,> 100,> 100,1.8,28.7,> 10,> 100,,,,,,,,,,,
Cn1cc(C2=C(c3nn(CCCCn4ccnc4)c4ncccc34)C(=O)N(c3ccccc3)C2=O)c2ccccc21,7.54,1.76,5.03,21.7,> 10,47.3,,,,,,,,,,,
Cn1cc(C2=C(c3nn(CCCO)c4ncccc34)C(=O)NC2=O)c2ccccc21,> 100,> 100,85.8,> 100,3.15,> 100,,,,,,,,,,,
Cn1cc(C2=C(c3nn(CCCN4CCOCC4)c4ncccc34)C(=O)NC2=O)c2ccccc21,> 100,> 100,> 100,> 100,5.95,> 100,,,,,,,,,,,
Cn1cc(C2=C(c3nn(CCCN4CCCCC4)c4ncccc34)C(=O)N(c3ccccn3)C2=O)c2ccccc21,7.3,> 100,> 100,> 100,> 10,> 100,,,,,,,,,,,
Cn1cc(C2=C(c3nn(CCCn4ccnc4)c4ncccc34)C(=O)N(c3ccccc3)C2=O)c2ccccc21,1.44,34.8,5.51,1.56,> 10,6.8,,,,,,,,,,,
Cn1cc(C2=C(c3nn(CCCn4cccc4)c4ncccc34)C(=O)N(c3ccccc3)C2=O)c2ccccc21,> 100,> 100,36.6,> 100,> 10,> 100,,,,,,,,,,,
Cn1cc(C2=C(c3n[nH]c4ncccc34)C(=O)N(c3ccccc3)C2=O)c2ccccc21,> 100,> 100,3.26,> 100,> 10,> 100,,,,,,,,,,,
Cn1cc(C2=C(c3nn(CCCCn4ccnc4)c4ncccc34)C(=O)NC2=O)c2ccccc21,23.5,29.2,31.8,2.38,0.86,> 100,,,,,,,,,,,
CN(C)CCCn1nc(C2=C(c3cn(C)c4ccccc34)C(=O)NC2=O)c2cccnc21,> 100,> 100,50.4,> 100,0.72,> 100,,,,,,,,,,,
Cn1cc(C2=C(c3nn(CCCn4cncn4)c4ncccc34)C(=O)N(c3ccccc3)C2=O)c2ccccc21,> 100,> 100,> 100,> 100,> 10,> 100,,,,,,,,,,,
Cn1cc(C2=C(c3nn(CCCn4ccnc4)c4ncccc34)C(=O)NC2=O)c2ccccc21,> 100,> 100,13.8,> 100,0.9,> 100,,,,,,,,,,,
